From ChEMBL document CHEMBL2331370, “Structure and absolute configuration of fumiquinazoline L, an alkaloid from a gorgonian-derived Scopulariopsis sp. fungus” (J Nat Prod, 2013)
Activity calls are given as the source filed them. The rule behind the calls is not given here.

Legend:
Vibrio anguillarum = experiment: Antibacterial activity against Vibrio anguillarum ATCC 19019 at 50 uM after 24 hrs by serial dilution technique; type: functional, organism-based
Summary of the method: (§1)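 Broth serial dilution MIC in 96-well plates. Compound given as DMSO stock. Strains grown overnight at 37 °C in LB broth, then diluted to 106 cfu/mL. Positive control ciprofloxacin; DMSO as negative control; LB broth as blank. Incubation 37 °C, 24 h, then plates read at 630 nm.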

Escherichia coli = experiment: Antibacterial activity against Escherichia coli ATCC 25922 at 50 uM after 24 hrs by serial dilution technique; type: functional, organism-based; summary of the method: as §1
Staphylococcus aureus = experiment: Antibacterial activity against Staphylococcus aureus ATCC 27154 at 50 uM after 24 hrs by serial dilution technique; type: functional, organism-based; summary of the method: as §1
Micrococcus = experiment: Antibacterial activity against Micrococcus tetragenus ATCC 13623 at 50 uM after 24 hrs by serial dilution technique; type: functional, organism-based; summary of the method: as §1
Bacillus cereus = experiment: Antibacterial activity against Bacillus cereus ACCC 11077 at 50 uM after 24 hrs by serial dilution technique; type: functional, organism-based; summary of the method: as §1
Micrococcus luteus = experiment: Antibacterial activity against Micrococcus luteus ATCC 49732 at 50 uM after 24 hrs by serial dilution technique; type: functional, organism-based; summary of the method: as §1
Vibrio parahaemolyticus = experiment: Antibacterial activity against Vibrio parahaemolyticus ATCC 17802 after 24 hrs by serial dilution technique; type: functional; conditions: ATCC 17802, 24 h; summary of the method: as §1
Staphylococcus = experiment: Antibacterial activity against Staphylococcus albus ATCC 8799 after 24 hrs by serial dilution technique; type: functional; conditions: ATCC 8799, 24 h; summary of the method: as §1
Bacillus subtilis = experiment: Antibacterial activity against Bacillus subtilis ATCC 6633 after 24 hrs by serial dilution technique; type: functional; conditions: ATCC 6633, 24 h; summary of the method: as §1
K562 = experiment: Cytotoxicity against human K562 cells at 100 uM after 6 days by MTT assay; type: functional, cell-based
Bel-7402 = experiment: Cytotoxicity against human Bel7402 cells at 100 uM after 6 days by MTT assay; type: functional, cell-based
SGC-7901 = experiment: Cytotoxicity against human SGC7901 cells at 100 uM after 6 days by MTT assay; type: functional, cell-based
A549 = experiment: Cytotoxicity against human A549 cells after 6 days by MTT assay; type: functional, cell-based; conditions: A549, 144 h
SPC-A1 = experiment: Cytotoxicity against human SPC-A1 cells at 100 uM after 6 days by MTT assay; type: functional, cell-based

Q: For `CC(C)[C@@H]1N[C@@H]2N(C1=O)c1ccccc1[C@]21C[C@@H]2C(=O)N[C@](C)(O1)c1nc3ccccc3c(=O)n12` [FUMIQUINAZOLINE L], which Activity (Vibrio anguillarum) is on record?
A: Its Activity is “inactive”.

Q: And the Activity (Escherichia coli)?
A: Its Activity is “inactive”.

Q: And the Activity (Staphylococcus aureus)?
A: The Activity was “inactive”.

Q: And the Activity (Micrococcus)?
A: Its Activity is “inactive”.

Q: What about the Activity (Bacillus cereus) of the same compound?
A: Its Activity is “inactive”.

Q: And the Activity (Micrococcus luteus)?
A: Its Activity is “inactive”.

Q: What about the MIC (Vibrio parahaemolyticus) of the same compound?
A: Its MIC is > 50 µM.

Q: What about the MIC (Staphylococcus) of the same compound?
A: Its MIC is > 50 µM.

Q: What about the MIC (Bacillus subtilis) of the same compound?
A: Its MIC is > 50 µM.

Q: What about the Activity (K562) of the same compound?
A: Its Activity is “inactive”.

Q: What about the Activity (Bel-7402) of the same compound?
A: The Activity was “inactive”.

Q: What about the Activity (SGC-7901) of the same compound?
A: The Activity was “inactive”.

Q: What about the IC50 (A549) of the same compound?
A: The IC50 was > 10 µM.

Q: And the Activity (SPC-A1)?
A: Its Activity is “inactive”.
